The results in this text go back to ChEMBL document CHEMBL2311318, “Lead optimization of a dihydropyrrolopyrimidine inhibitor against phosphoinositide 3-kinase (PI3K) to improve the phenol glucuronic acid conjugation” (Bioorg Med Chem Lett, 2013).

Molecules are shown by their SMILES.

A short description of series [1]: Half life in mouse liver microsomes at 1 uM in presence of NADPH. The class given is ADME, Microsome. In short, it runs like this: (§1)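 Compound at 1 µM was incubated at 37 °C for 30 min with human or mouse liver microsomes (0.5 mg protein/ml) in 50 mM phosphate buffer, pH 7.4, with 1 mM NADPH. The reaction was quenched with three volumes of acetonitrile and centrifuged. Remaining compound in the supernatant was quantified by LC/MS.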

The test system of the next series is PC-3. Put plainly: Cytotoxicity against PTEN-deficient human PC3 cells assessed as growth inhibition after 96 hrs. In kind it is functional, cell-based. The conditions noted are these: PC-3, 96 h. The procedure, abridged:
(§2)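 KPL-4 breast, HCT116 colon and PC-3 prostate cancer cells were exposed to a range of compound concentrations for 96 h. Growth inhibition was read with Cell Counting Kit-8.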

Series [2] in a line: Half life in mouse liver microsomes at 5 uM in presence of UDPGA. The class given is ADME, Microsome. The procedure, abridged:
(§3)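 Human or mouse liver microsomes (1.0 mg protein/ml) were pretreated with 25 µg/ml alamethicin in 50 mM Tris-HCl, pH 7.5, at 4 °C for 30 min to release UGTs. Compound at 5 µM was then incubated with 2 mM UDPGA at 37 °C for 60 min. The reaction was quenched with three volumes of acetonitrile and centrifuged.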
On the technique in general: Liver microsomes are vesicles of endoplasmic reticulum, rich in cytochrome P450 enzymes.

The subject of the next series is HCT-116. Put plainly: Cytotoxicity against human HCT116 cells expressing PI3Kalpha H1047R mutant assessed as growth inhibition after 96 hrs. The conditions noted are these: HCT-116, 96 h. The class given is functional, cell-based. In short, it runs like this:
as §2

Series [3] in a line: Half life in BALB/c nu mouse at 10 mg/kg, iv. On the set-up: dose 10 mg/kg, route intravenous. The conditions noted are these: in vivo. The class given is ADME, organism-based. In short, it runs like this:
(§4)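 Female BALB/c-nu mice, n = 2 per group, dosed iv at 10 mg/kg or po at 100 mg/kg. Heparinized blood drawn at 0.08, 0.25, 2, 4, 7 and 24 h after iv dosing, and at 0.50, 2, 4, 7 and 24 h after po dosing. Plasma stored at -80 °C and assayed by LC–MS/MS. Parameters come from non-compartmental analysis and are the mean of two animals.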

Series [4] can be described thus: AUC in BALB/c nu mouse at 10 mg/kg, iv. On the set-up: dose 10 mg/kg, route intravenous. The following applies: plasma. In kind it is ADME, organism-based. The procedure, abridged:
as §4

Series [5] in a line: Antitumor activity against human KPL4 cells expressing PI3Kalpha H1047R mutant xenografted in BALB nu/nu mouse assessed as tumor growth inhibition at 80mg/kg, po qd relative to control. The class given is functional. The following applies: read-out: TGI. In short, it runs like this: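 KPL-4 cells were injected orthotopically into the mammary fat pad of female BALB-nu/nu mice. Tumors were measured with a gauge twice weekly, with volume = length × width²/2. Once tumors reached about 200 mm³, mice were randomized (n = 5 per group) and treatment began.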
On the technique in general: A xenograft is tissue or cells of one species grown in another, often human tumour cells in immunodeficient mice.

The nature of series [6]: AUC in BALB/c nu mouse at 100 mg/kg, po. In kind it is ADME, organism-based. Set-up: dose 100 mg/kg, route oral. The following applies: plasma. In short, it runs like this:
as §4

Series [7] can be described thus: Cmax in BALB/c nu mouse at 100 mg/kg, po. The class given is ADME, organism-based. On the set-up: dose 100 mg/kg, route oral. The conditions noted are these: in vivo. The procedure, abridged: as §4
A short description of series [8]: Half life in human liver microsomes at 5 uM in presence of UDPGA. The class given is ADME, Microsome. The procedure, abridged: as §3
Series [9] is described as follows: Apparent oral clearance in BALB/c nu mouse at 100 mg/kg. The class given is ADME, organism-based. On the set-up: dose 100 mg/kg, route oral. The conditions noted are these: in vivo. In short, it runs like this: as §4
A short description of series [10]: Half life in BALB/c nu mouse at 100 mg/kg, po. The class given is ADME, organism-based. Set-up: dose 100 mg/kg, route oral. The conditions noted are these: in vivo. In short, it runs like this:
as §4

Series [11] is described as follows: Cytotoxicity against human KPL4 cells expressing PI3Kalpha H1047R mutant assessed as growth inhibition after 96 hrs. The following applies: KPL4, 96 h. The class given is functional, cell-based. In short, it runs like this:
as §2

The target in series [12] is Phosphatidylinositol 4,5-bisphosphate 3-kinase catalytic subunit alpha isoform (Homo sapiens, UniProt P42336). The series can be described thus: Inhibition of PI3Kalpha (unknown origin) using phosphatidylinositol 4,5-bisphosphate as substrate. The procedure, abridged:
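Recombinant PI3Kα (p110α/p85α) activity was measured with the Adapta Universal Kinase Assay using PIP2:PS lipid substrate.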

Series [13] is described as follows: Half life in human liver microsomes at 1 uM in presence of NADPH. The class given is ADME, Microsome. The procedure, abridged:
as §1

Sequence of Phosphatidylinositol 4,5-bisphosphate 3-kinase catalytic subunit alpha isoform (P42336 whole entry, canonical isoform): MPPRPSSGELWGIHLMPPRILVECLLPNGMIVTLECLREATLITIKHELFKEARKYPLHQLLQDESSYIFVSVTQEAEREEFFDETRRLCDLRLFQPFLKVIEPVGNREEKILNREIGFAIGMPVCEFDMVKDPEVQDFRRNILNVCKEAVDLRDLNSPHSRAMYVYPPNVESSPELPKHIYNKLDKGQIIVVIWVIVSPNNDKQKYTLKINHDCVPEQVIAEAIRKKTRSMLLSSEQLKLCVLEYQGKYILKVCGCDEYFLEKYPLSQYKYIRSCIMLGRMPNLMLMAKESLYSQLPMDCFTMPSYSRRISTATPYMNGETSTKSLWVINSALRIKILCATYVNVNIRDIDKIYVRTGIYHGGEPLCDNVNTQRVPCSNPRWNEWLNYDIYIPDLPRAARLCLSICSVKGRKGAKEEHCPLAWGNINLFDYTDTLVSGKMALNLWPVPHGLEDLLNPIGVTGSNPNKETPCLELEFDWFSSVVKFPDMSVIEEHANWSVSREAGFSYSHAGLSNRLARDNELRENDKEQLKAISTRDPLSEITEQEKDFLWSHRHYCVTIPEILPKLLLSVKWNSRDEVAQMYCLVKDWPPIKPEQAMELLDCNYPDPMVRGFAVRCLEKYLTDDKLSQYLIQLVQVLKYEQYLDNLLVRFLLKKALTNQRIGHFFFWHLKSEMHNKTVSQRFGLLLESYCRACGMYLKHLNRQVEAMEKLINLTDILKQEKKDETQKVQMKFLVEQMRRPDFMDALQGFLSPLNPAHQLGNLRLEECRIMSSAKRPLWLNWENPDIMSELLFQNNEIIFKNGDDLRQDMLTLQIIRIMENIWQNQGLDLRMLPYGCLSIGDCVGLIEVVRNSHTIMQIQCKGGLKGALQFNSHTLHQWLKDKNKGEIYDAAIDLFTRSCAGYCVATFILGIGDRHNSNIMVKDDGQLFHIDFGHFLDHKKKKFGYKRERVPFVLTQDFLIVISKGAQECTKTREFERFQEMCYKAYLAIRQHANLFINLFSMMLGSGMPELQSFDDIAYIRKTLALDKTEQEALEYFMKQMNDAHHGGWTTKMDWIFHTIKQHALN

For the molecule `Oc1cccc(-c2nc(N3CCOCC3)nc3c2CCN3c2ccncc2)c1`, the half-life – broadly, the time in which the quantity being followed falls by half – at 1 µM in series [1] is 0.333 h. The IC50 (in general, the midpoint of a concentration-inhibition curve) worked out at 140 nM in the series on PC-3 and 720 nM in the series with HCT-116. The half-life at 5 µM in series [2] is 0.102 h.
For `Nc1ncc(-c2nc(N3CCOCC3)nc3c2CCN3c2cccnc2)cn1`, in series [1], the half-life at 1 µM stood at 1.05 h. The IC50 in the series on PC-3 came to 420 nM; in the series with HCT-116, 170 nM; in series [11], 15 nM. In addition, the half-life in series [3] was 10.3 h; in series [10], 6.58 h. For the same molecule, the AUC (in general, the area under the concentration-time curve, a measure of exposure) in series [4] is 4690 ng·h/mL; in series [6], 19400 ng·h/mL. In series [5], the inhibition in vivo at 80 mg/kg turned out to be 166%. Moreover, the half-life at 5 µM in [2] and in series [8] was above 1 h throughout. In addition, in series [7], the Cmax (as a rule, the peak of the concentration-time curve) is 4190 ng/mL. In addition, in [9], the CL/F (usually the apparent clearance, not corrected for the fraction that reaches the circulation) is 86.1 mL/min/kg.
In turn, `NC(=O)c1cccc(-c2nc(N3CCOCC3)nc3c2CCN3c2ccncc2)c1` gave an IC50 in series [12] of 19000 nM.
With `CNC(=O)c1cccc(-c2nc(N3CCOCC3)nc3c2CCN3c2ccncc2)c1`, the IC50 in series [12] stood at 2400 nM.
`CNS(=O)(=O)c1cccc(-c2nc(N3CCOCC3)nc3c2CCN3c2ccncc2)c1` returned a 50% inhibitory concentration (IC50) in series [12] above 50000 nM.
Still for that read-out and setting: the same measure for `c1cc(N2CCc3c(-c4ccc5cn[nH]c5c4)nc(N4CCOCC4)nc32)ccn1`: above 50000 nM.
Still for that read-out and setting: the result for `c1cc(N2CCc3c(-c4ccc5[nH]ncc5c4)nc(N4CCOCC4)nc32)ccn1` reads above 50000 nM; that for `Nc1n[nH]c2cc(-c3nc(N4CCOCC4)nc4c3CCN4c3ccncc3)ccc12`, above 50000 nM.
The same measure, in the same setting: the result for `c1cc(-c2nc(N3CCOCC3)nc3c2CCN3c2ccncc2)c2cn[nH]c2c1` reads above 50000 nM; that for `c1cc(-c2nc(N3CCOCC3)nc3c2CCN3c2ccncc2)c2[nH]ncc2c1`, above 50000 nM.
`c1cc(-c2nc(N3CCOCC3)nc3c2CCN3c2ccncc2)ccn1`: the midpoint of inhibition in series [12], the IC50, lay at 22600 nM.
Same read-out and setting: the result for `c1cncc(-c2nc(N3CCOCC3)nc3c2CCN3c2ccncc2)c1` reads 1700 nM.
Same read-out and setting: the same measure for `c1cc(N2CCc3c(-c4cncnc4)nc(N4CCOCC4)nc32)ccn1`: 440 nM.
Turning to `Nc1ncc(-c2nc(N3CCOCC3)nc3c2CCN3c2ccncc2)cn1`, the values for the half-life at 1 µM in series [1] and in series [13] were 0.45 h and 2.12 h, respectively. Besides, the IC50 was 120 nM in the series on PC-3, 26 nM in series [12], 91 nM with HCT-116 and 29 nM in [11]. Besides, the half-life at 5 µM in [2] and in series [8] was above 1 h throughout.
On to `Oc1cccc(-c2nc(N3CCOCC3)nc3c2CCN3c2ccccn2)c1`, for which the IC50 in [12] was above 50000 nM.
In series [12], `Oc1cccc(-c2nc(N3CCOCC3)nc3c2CCN3c2ccccc2)c1` registered an IC50 of 1220 nM.
The same measure, in the same setting: the same measure for `Cc1cc(N2CCc3c(-c4cccc(O)c4)nc(N4CCOCC4)nc32)ccn1`: 170 nM; for `Oc1cccc(-c2nc(N3CCOCC3)nc3c2CCN3c2ccnc(O)c2)c1`: 200 nM.
Same read-out and setting: the same measure for `Oc1cccc(-c2nc(N3CCOCC3)nc3c2CCN3c2ccc3ncccc3c2)c1`: above 50000 nM; for `Oc1cccc(-c2nc(N3CCOCC3)nc3c2CCN3c2nccs2)c1`: 49 nM.
On the same count and under the same terms, the same measure for `Cn1ccc(N2CCc3c(-c4cccc(O)c4)nc(N4CCOCC4)nc32)n1`: 230 nM; for `COc1cccc(-c2nc(N3CCOCC3)nc3c2CCN3c2ccncc2)c1`: 410 nM.
Regarding `Cc1ccc(-c2nc(N3CCOCC3)nc3c2CCN3c2ccncc2)cc1O`, the IC50 in series [12] was above 50000 nM.
Still for that read-out and setting: the same measure for `Cc1c(O)cccc1-c1nc(N2CCOCC2)nc2c1CCN2c1ccncc1`: above 50000 nM; for `Nc1cccc(-c2nc(N3CCOCC3)nc3c2CCN3c2ccncc2)c1`: 3700 nM.
The same measure, in the same setting: the result for `O=C(O)c1cccc(-c2nc(N3CCOCC3)nc3c2CCN3c2ccncc2)c1` reads above 50000 nM.
